Laboratory results reported in ChEMBL document CHEMBL1649258, “Combined inactivation of lon and ycgE decreases multidrug susceptibility by reducing the amount of OmpF porin in Escherichia coli” (2009).
Values after ≈ are worked out from the molar mass of the structure shown.

Legend:
Format in all cases: functional
Escherichia coli [1] = assay: Antibacterial activity against wild-type Escherichia coli AG100 harboring IS186 insertion in lon3 gene and Tn5 insertion in ycgE gene at 26 degC by Etest method
Escherichia coli [2] = assay: Antibacterial activity against wild-type Escherichia coli AG100 at 26 degC by Etest method
Escherichia coli [3] = assay: Antibacterial activity against wild-type Escherichia coli AG100 harboring IS186 insertion in lon3 gene and Tn5 insertion in ycgE gene at 37 degC by Etest method
Escherichia coli [4] = assay: Antibacterial activity against wild-type Escherichia coli AG100 harboring marR mutant gene at 26 degC by Etest method
Escherichia coli [5] = assay: Antibacterial activity against wild-type Escherichia coli AG100 harboring Tn5 insertion in ycgE gene at 26 degC by Etest method
Escherichia coli [6] = assay: Antibacterial activity against wild-type Escherichia coli AG100 at 37 degC by Etest method
Escherichia coli [7] = assay: Antibacterial activity against ompF-deficient Escherichia coli AG100 at 37 degC by Etest method
Escherichia coli [8] = assay: Antibacterial activity against ompF-deficient Escherichia coli AG100 harboring IS186 insertion in lon3 gene and Tn5 insertion in ycgE gene at 26 degC by Etest method
Escherichia coli [9] = assay: Antibacterial activity against wild-type Escherichia coli AG100 harboring IS186 insertion in lon3 gene at 37 degC by Etest method
Escherichia coli [10] = assay: Antibacterial activity against wild-type Escherichia coli AG100 harboring IS186 insertion in lon3 gene at 26 degC by Etest method
Escherichia coli [11] = assay: Antibacterial activity against wild-type Escherichia coli AG100 harboring Tn5 insertion in ycgE gene at 37 degC by Etest method
Escherichia coli [12] = assay: Antibacterial activity against ompF-deficient Escherichia coli AG100 at 26 degC by Etest method
Escherichia coli [13] = assay: Antibacterial activity against wild-type Escherichia coli AG100 harboring marR mutant gene at 37 degC by Etest method
Escherichia coli [14] = assay: Antibacterial activity against ompF-deficient Escherichia coli AG100 harboring IS186 insertion in lon3 gene and Tn5 insertion in ycgE gene at 37 degC by Etest method
Escherichia coli [15] = assay: Antibacterial activity against wild-type Escherichia coli AG100 harboring IS186 insertion in lon3 gene, Tn5 insertion in ycgE gene and plasmid pMPM carrying ompF gene at 26 degC by Etest method
Escherichia coli [16] = assay: Antibacterial activity against wild-type Escherichia coli AG100 harboring IS186 insertion in lon3 gene, Tn5 insertion in ycgE gene and plasmid pMPM at 26 degC by Etest method
Escherichia coli [17] = assay: Antibacterial activity against wild-type Escherichia coli AG100 harboring IS186 insertion in lon3 gene, Tn5 insertion in ycgE gene, plasmid pET21b carrying ompF gene and pACT7SP at 26 degC by Etest method
How it was run: (§1)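 MIC by Etest on LB agar at 26°C for the lon ycgE strain with pACT7Sp plus pET21b or pET21b-ompF; plates contained 100 μg/ml ampicillin, 50 μg/ml spectinomycin and 0.1 mM IPTG to induce OmpF; averages of at least four measurements.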

Escherichia coli [18] = assay: Antibacterial activity against wild-type Escherichia coli AG100 harboring IS186 insertion in lon3 gene, Tn5 insertion in ycgE gene, plasmid pET21b and pACT7SP at 26 degC by Etest method; how it was run: as §1

Row | SMILES | MIC (Escherichia coli [1]) [µg/mL] | MIC (Escherichia coli [2]) [µg/mL] | MIC (Escherichia coli [3]) [µg/mL] | MIC (Escherichia coli [4]) [µg/mL] | MIC (Escherichia coli [5]) [µg/mL] | MIC (Escherichia coli [6]) [µg/mL] | MIC (Escherichia coli [7]) [µg/mL] | MIC (Escherichia coli [8]) [µg/mL] | MIC (Escherichia coli [9]) [µg/mL] | MIC (Escherichia coli [10]) [µg/mL] | MIC (Escherichia coli [11]) [µg/mL] | MIC (Escherichia coli [12]) [µg/mL] | MIC (Escherichia coli [13]) [µg/mL] | MIC (Escherichia coli [14]) [µg/mL] | MIC (Escherichia coli [15]) [µg/mL] | MIC (Escherichia coli [16]) [µg/mL] | MIC (Escherichia coli [17]) [µg/mL] | MIC (Escherichia coli [18]) [µg/mL]
1 | O=C(N[C@H](CO)[C@H](O)c1ccc([N+](=O)[O-])cc1)C(Cl)Cl [CHLORAMPHENICOL] | 12 (≈ 37.1 µM) | 4 (≈ 12.4 µM) | 9.3 (≈ 28.8 µM) | 24 (≈ 74.3 µM) | 4 (≈ 12.4 µM) | 4 (≈ 12.4 µM) | 6.7 (≈ 20.7 µM) | 13.3 (≈ 41.2 µM) | 4 (≈ 12.4 µM) | 4 (≈ 12.4 µM) | 4 (≈ 12.4 µM) | 6 (≈ 18.6 µM) | 21 (≈ 65 µM) | 10.7 (≈ 33.1 µM) | – | – | – | –
2 | CC(=O)OCC1=C(C(=O)O)N2C(=O)[C@@H](NC(=O)Cc3cccs3)[C@H]2SC1 [CEPHALOTHIN] | 6 (≈ 15.1 µM) | 1 (≈ 2.52 µM) | 4.7 (≈ 11.9 µM) | 10.7 (≈ 27 µM) | 1.3 (≈ 3.28 µM) | 2 (≈ 5.04 µM) | 4.7 (≈ 11.9 µM) | 6.7 (≈ 16.9 µM) | 2 (≈ 5.04 µM) | 1.2 (≈ 3.03 µM) | 2.3 (≈ 5.8 µM) | 4.7 (≈ 11.9 µM) | 9.3 (≈ 23.5 µM) | 4.7 (≈ 11.9 µM) | 2 (≈ 5.04 µM) | 5.3 (≈ 13.4 µM) | – | –
3 | CC1(C)S[C@@H]2[C@H](NC(=O)[C@H](N)c3ccccc3)C(=O)N2[C@H]1C(=O)O [AMPICILLIN] | 1.8 (≈ 5.15 µM) | 0.75 (≈ 2.15 µM) | 1.7 (≈ 4.87 µM) | 4 (≈ 11.4 µM) | 0.75 (≈ 2.15 µM) | 1 (≈ 2.86 µM) | 1.83 (≈ 5.24 µM) | 2.3 (≈ 6.58 µM) | 1 (≈ 2.86 µM) | 0.83 (≈ 2.38 µM) | 1 (≈ 2.86 µM) | 1.5 (≈ 4.29 µM) | 3 (≈ 8.59 µM) | 2.2 (≈ 6.3 µM) | 1.5 (≈ 4.29 µM) | 2.3 (≈ 6.58 µM) | – | –
4 | CN(C)[C@@H]1C(O)=C(C(N)=O)C(=O)[C@@]2(O)C(O)=C3C(=O)c4c(O)cccc4[C@@](C)(O)[C@H]3C[C@@H]12 [TETRACYCLINE] | 2 (≈ 4.5 µM) | 0.5 (≈ 1.13 µM) | 2 (≈ 4.5 µM) | 6 (≈ 13.5 µM) | 0.5 (≈ 1.13 µM) | 1 (≈ 2.25 µM) | 1.83 (≈ 4.12 µM) | 2 (≈ 4.5 µM) | 1 (≈ 2.25 µM) | 0.5 (≈ 1.13 µM) | 1 (≈ 2.25 µM) | 2 (≈ 4.5 µM) | 4 (≈ 9 µM) | 2 (≈ 4.5 µM) | – | – | – | –
5 | CCn1cc(C(=O)O)c(=O)c2ccc(C)nc21 [NALIDIXIC ACID] | 3.3 (≈ 14.2 µM) | 4 (≈ 17.2 µM) | 4 (≈ 17.2 µM) | 6.7 (≈ 28.8 µM) | 3.7 (≈ 15.9 µM) | 4 (≈ 17.2 µM) | 4 (≈ 17.2 µM) | 3.3 (≈ 14.2 µM) | 4 (≈ 17.2 µM) | 3.7 (≈ 15.9 µM) | 4 (≈ 17.2 µM) | 3.3 (≈ 14.2 µM) | 10.7 (≈ 46.1 µM) | 4 (≈ 17.2 µM) | 3 (≈ 12.9 µM) | 3 (≈ 12.9 µM) | 3 (≈ 12.9 µM) | 3 (≈ 12.9 µM)
6 | C[C@H]1c2cccc(O)c2C(=O)C2=C(O)[C@]3(O)C(=O)C(C(N)=O)=C(O)[C@@H](N(C)C)[C@@H]3[C@@H](O)[C@@H]21.O [DOXYCYCLINE] | 2 | 0.5 | 2 | 3.7 | 0.83 | 1 | 2 | 2 | 1.17 | 0.75 | 1.17 | 2 | 3.3 | 2 | – | – | 0.75 | 2
7 | CO[C@@]1(NC(=O)Cc2cccs2)C(=O)N2C(C(=O)O)=C(COC(N)=O)CS[C@@H]21 [CEFOXITIN] | 4 (≈ 9.36 µM) | 0.75 (≈ 1.75 µM) | 4 (≈ 9.36 µM) | 7.3 (≈ 17.1 µM) | 0.92 (≈ 2.15 µM) | 1.5 (≈ 3.51 µM) | 3 (≈ 7.02 µM) | 4.7 (≈ 11 µM) | 1.7 (≈ 3.98 µM) | 0.92 (≈ 2.15 µM) | 1.7 (≈ 3.98 µM) | 3 (≈ 7.02 µM) | 6 (≈ 14 µM) | 3 (≈ 7.02 µM) | 1 (≈ 2.34 µM) | 6 (≈ 14 µM) | – | –
